The source made the active and inactive calls.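 The calls were made as follows: active = inhibition of 30% or more at any tested concentration; inactive = the rest.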
Biological target: M17 leucyl aminopeptidase (Plasmodium falciparum 3D7)
Test: Inhibition of P. falciparum M17 aminopeptidase – biochemical, QFRET, set 3, dose response (AID 602309)
Settings: purified rPfM17LAP, H-Leu-NHMec fluorogenic cleavage
In short: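 Measured by: fluorescence at 370/460 nm; material: purified recombinant Plasmodium falciparum M17 leucine aminopeptidase (rPFM17LAP); amount: rPFM17LAP enzyme at 5 µg/mL final; benchmarks: full reaction wells versus no-enzyme background wells; doses: 10-point twofold dilution series, 100 down to 0.2 µM; timing: enzyme reaction 90 min at room temperature; also added: H-Leu-NHMec substrate, 0.1 mM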

SMILES | IC50
CCCOc1ccc(CC(=O)NO)cc1 | 1390 nM
O=C(NO)c1ccc2ccccc2c1 | 46300 nM
CCC(C)Oc1ccc(CC(=O)NO)cc1 (stereo not drawn) | 2270 nM
CCCCOc1cccc(CC(=O)NO)c1 | 2260 nM
CCCCOc1ccc(C(C)C(=O)NO)cc1 (stereo not drawn) | 2160 nM

Same assay, conditions: purified rPfM17LAP, H-Leu-NHMec fluorogenic cleavage; at 100 µM (top of the series)

SMILES | inhibition
CCCOc1ccc(CC(=O)O)cc1 | inactive
CN(C)CCOc1ccc(CC(=O)O)cc1 | inactive
CCCCOc1ccc(CN(O)C(C)=O)cc1 | inactive
CCCCOc1ccc(C(C)(C)C(=O)O)cc1 | inactive
CCCCOc1ccc(CN(O)C(=O)c2ccccc2)cc1 | inactive
CCCCOc1ccc(C(C)(C)C(=O)NO)cc1 | inactive
CCCCOc1cccc(CC(=O)OC)c1 | inactive
CCCCOc1ccc(C(C)C(=O)OC)cc1 (stereo not drawn) | inactive

— PubChem BioAssay AID602309 (Southern Research Specialized Biocontainment Screening …, 2012)
